Published values of several laboratories.
Target: Histamine H3 receptor (HRH3, Homo sapiens, UniProt Q9Y5N1)
Method: radioligand

`CCCCN1CCC(COC(=O)c2ccc(N)c(OCF)c2)CC1` gave a Ki of 3100 nM (cell-free assay).
`CCC(=O)c1ccc(OCCCCCCN2CCCC(C)C2)cc1` (centres unmarked) has a Ki of 39 nM (ligand displacement; cell membranes).
`CN(C)c1ccc(/C=C2\CCc3ccc(OCc4ccc(OCCCN5CCCCC5)cc4)cc3C2=O)cc1` gave a Ki of 97 nM (ligand displacement; cell membranes).
With `CC1CCCN(CCCCCCOc2ccc(-c3ccccc3)cc2)C1` (centres unmarked) the Ki was 147 nM (ligand displacement; cell membranes).
`O=C1NC(c2ccccc2)(c2ccccc2)C(=O)N1CCCN1CCCCC1` gave a Ki of 6.15 nM (ligand displacement; cell membranes).
`CN1CCN(c2cc(Nc3ccc(OCCCN4CCCCC4)cc3)nc(N)n2)CC1` gave a Ki of 11.8 nM (ligand displacement; cell membranes).
For `O=C1CCCc2ccc(OCCCN3CCCCC3)cc21`, the Ki was 89 nM (ligand displacement; cell membranes).
`c1ccc(CNc2ccnc(Nc3ccc(OCCCN4CCCCC4)cc3)n2)cc1` has a Ki of 4.49 nM (ligand displacement; cell membranes).
`CN(C)c1ccc(/C=C/C=C2\CCc3cc(OCc4ccc(OCCCN5CCCCC5)cc4)ccc3C2=O)cc1` has a Ki of 68 nM (ligand displacement; cell membranes).
For `O=C1NC(=O)C(c2ccccc2)(c2ccc(OCCCN3CCCCC3)cc2)N1` (centres unmarked), the Ki was 579 nM (ligand displacement; cell membranes).
The Ki of `CCCc1ccc(OCCCCCCN2CCCC(C)C2)cc1` (centres unmarked) is reported as 85.9 nM (ligand displacement; cell membranes).
